Assay results of several laboratories.
Each line is one published result; the experiments were not run side by side.
TYR: Tyrosinase (TYR, Homo sapiens, UniProt P14679)
PIK3C3: Phosphatidylinositol 3-kinase catalytic subunit type 3 (PIK3C3, Homo sapiens, UniProt Q8NEB9)
Si: Sucrase-isomaltase, intestinal (Si, Rattus norvegicus, UniProt P23739)
NR3C1: Glucocorticoid receptor (NR3C1, Homo sapiens, UniProt P04150)
Abl2: Abl2 (Mus musculus, UniProt Q4JIM5)
ESR1: Estrogen receptor (ESR1, Homo sapiens, UniProt P03372)

`Cc1ccc(C(C)C)cc1NC(=O)COC(=O)/C=C/c1ccccc1O` gave an inhibition of 53.7% (TYR; enzyme activity, inhibitor; 50 µg/mL).
The inhibition of `CN(C)C1CCN(CC#Cc2nn(C3CCCC3)c3nc(NCc4ccccc4)ncc23)C1` (stereo not shown) is reported as 0% (Leucine-rich repeat serine/threonine-protein kinase 2 (LRRK2, Homo sapiens, UniProt Q5S007); enzyme activity, inhibitor, FRET; 1 µM).
`COc1cc(-c2cc(-c3ccc(N4CCNCC4)cc3)cnc2C)cc(OC)c1OC` has an inhibition of 2% (cAMP-dependent protein kinase catalytic subunit beta (PRKACB, Homo sapiens, UniProt P22694); enzyme activity, inhibitor; 0.1 µM).
`CC(C)CCn1c(SCC(=O)Nc2ccccc2C(F)(F)F)nc2nccnc2c1=O` has an inhibition of less than 20% (PIK3C3; enzyme activity, inhibitor; 10 µM).
The inhibition of `O=c1c(O[C@@H]2O[C@H](CO)[C@@H](O)[C@H](O)[C@H]2O)c(-c2ccc(O)c(O)c2)oc2cc(O)cc(O)c12` is reported as 61.4% (Si; enzyme activity, inhibitor; 200 µg/mL).
`Cc1ccc(C(C)C)cc1NC(=O)COC(=O)c1ccc(O)cc1O` gave an inhibition of 66.7% (TYR; enzyme activity, inhibitor; 50 µg/mL).
`Oc1cccc(Nc2nc(-c3ccc(F)cc3F)cs2)c1` gave an inhibition of 21.6% (NR3C1; cell-free assay; 10 µM).
`O=c1c(O[C@@H]2O[C@@H](CO)[C@H](O)[C@H]2O)c(-c2ccc(O)c(O)c2)oc2cc(O)cc(O)c12` has an inhibition of 28.6% (Si; enzyme activity, inhibitor; 25 µg/mL).
With `CNC(=O)c1cc(Oc2ccc(NC(=O)Nc3ccc(Cl)c(C(F)(F)F)c3)cc2)ccn1` the inhibition was 61% (Abl2; enzyme activity, inhibitor; 10 µM).
The inhibition of `Cc1ccc(C(C)C)cc1NC(=O)COC(=O)/C=C/c1ccccc1` is reported as 82.3% (TYR; enzyme activity, inhibitor; 50 µg/mL).
`COc1cc(NC(C)=O)c(Cl)cc1C(=O)Nc1nccs1` gave an inhibition of 1.4% (ESR1; cell-free assay; 10 µM).
For `O=C(Nc1ccc(S(=O)(=O)N2CCC(Cl)CC2)cc1)c1ccc([N+](=O)[O-])o1`, the inhibition was 19% (NR3C1; ligand displacement, radioligand; 10 µM).
With `CCN(CC)c1ccc(C2=NNC(=O)CC2C)cc1[N+](=O)[O-]` (stereo not shown) the inhibition was 95% (cGMP-inhibited 3',5'-cyclic phosphodiesterase 3A (PDE3A, Homo sapiens, UniProt Q14432); enzyme activity, inhibitor; 0.1 µM).
The inhibition of `O=C(c1ccc(Cl)cc1)N(Cc1ccccc1)C1CCCCC1` is reported as -2.9% (ESR1; cell-free assay; 10 µM).
For `Cc1ccc(Nc2nccc(N(C)c3ccc4c(C)n(C)nc4c3)n2)cc1S(N)(=O)=O`, the inhibition was 38% (Abl2; enzyme activity, inhibitor; 0.3 µM).
For `CCCNc1nc2ccccc2n1Cc1ccc(Cl)cc1`, the inhibition was 84.8% (Alpha-2C adrenergic receptor (ADRA2C, Homo sapiens, UniProt P18825); ligand displacement; 10 µM).
For `O=C(CSc1nc2nccnc2c(=O)n1CCc1ccccc1)Nc1ccccc1`, the inhibition was less than 20% (PIK3C3; enzyme activity, inhibitor; 10 µM).
`CCN(Cc1ccccc1C(F)(F)F)C(=O)C1CCN(S(=O)(=O)c2ccc3[nH]ncc3c2)CC1` gave an inhibition of 1% (NR3C1; ligand displacement, radioligand; 10 µM).
For `CC(CN(C)C)C(Oc1cccc2ccccc12)c1cccs1` (stereo not shown), the inhibition was less than 70% (Norepinephrine transporter (Slc6a2, Rattus norvegicus, UniProt Q9WTR4); ligand displacement, radioligand; 10 µM, cell membranes).
The inhibition of `Cc1ccc(C(C)C)cc1NC(=O)COC(=O)c1cc(O)cc(O)c1` is reported as 54.6% (TYR; enzyme activity, inhibitor; 50 µg/mL).
The inhibition of `O=C1OC[C@H]2OC(=O)c3cc(O)c(O)c(O)c3-c3c(O)c(O)c(O)c4c3C(=O)O[C@H]([C@H]3OC(=O)c5c-4c(O)c(O)c(O)c5[C@H]3O)[C@@H]2OC(=O)c2cc(O)c(O)c(O)c2-c2c1cc(O)c(O)c2O` is reported as 28.4% (Si; enzyme activity, inhibitor; 50 µg/mL).
The inhibition of `Cc1ccc(C(C)C)cc1NC(=O)COC(=O)c1ccc(O)c(O)c1` is reported as 56.9% (TYR; enzyme activity, inhibitor; 50 µg/mL).
`CNc1cc(Oc2cc(C(=O)Nc3cc(N4CCN(C)CC4)cc(C(F)(F)F)c3)ccc2C)ncn1` gave an inhibition of -15.7% (Serine/threonine-protein kinase SMG1 (SMG1, Homo sapiens, UniProt Q96Q15); target engagement in cells, inhibitor, chemoproteomics; Huh-7; 1 µM).
`O=C(c1ccc(F)cc1)N(Cc1ccccc1)C1CCCCC1` has an inhibition of 14% (Interleukin-1 receptor type 1 (IL1R1, Homo sapiens, UniProt P14778); cell-free assay; 10 µM).
For `COc1cc(Cl)c(C(=O)N[C@@H](CN[C@H]2CC[C@@H](N)CC2)Cc2ccc(C#N)cc2)cc1-c1ccc(CN[C@H](C)c2ccc(C)cc2)o1`, the inhibition was -25% (P2Y purinoceptor 2 (P2RY2, Homo sapiens, UniProt P41231); calcium signal, antagonist; 10 µM).
